According to ChEMBL document CHEMBL1255457, “Determination of an inoculum effect with various cephalosporins among clinical isolates of methicillin-susceptible Staphylococcus aureus” (2010):
Converted amounts (≈) assume the structure as drawn.

Columns and labels:
Format in all cases: functional
Staphylococcus aureus [1] = experiment: Antibacterial activity against methicillin-susceptible beta-lactamase positive Staphylococcus aureus using 5x10^5 CFU/ml standard inoculum after 24 hrs by broth microdilution method
In short: (§1)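 Clinical MSSA isolates previously typed by Bla (25 type A, 15 type B, 45 type C, 13 blaZ-negative), with TX0117, ATCC 29213 and ATCC 25923 as controls. Broth microdilution per CLSI, read at 24 h. Standard (~5 × 10^5 CFU/ml) or high (~5 × 10^7 CFU/ml) inoculum set by OD, CFU/ml checked at random. MIC90 and geometric mean MIC per group, compared by Mann-Whitney test.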

Staphylococcus aureus [2] = experiment: Antibacterial activity against methicillin-susceptible beta-lactamase negative Staphylococcus aureus using 5x10^5 CFU/ml standard inoculum after 24 hrs by broth microdilution method; in short: as §1
Staphylococcus aureus [3] = experiment: Antibacterial activity against methicillin-susceptible beta-lactamase positive Staphylococcus aureus using 5x10^7 CFU/ml high inoculum after 24 hrs by broth microdilution method; in short: as §1
Staphylococcus aureus [4] = experiment: Antibacterial activity against methicillin-susceptible beta-lactamase negative Staphylococcus aureus using 5x10^7 CFU/ml high inoculum after 24 hrs by broth microdilution method; in short: as §1
Staphylococcus aureus [5] = experiment: Antibacterial activity against methicillin-susceptible Bla-producing Staphylococcus aureus type A using 5x10^5 CFU/ml standard inoculum after 24 hrs by broth microdilution method; in short: as §1
Staphylococcus aureus [6] = experiment: Antibacterial activity against methicillin-susceptible Bla-producing Staphylococcus aureus type B using 5x10^5 CFU/ml standard inoculum after 24 hrs by broth microdilution method; in short: as §1
Staphylococcus aureus [7] = experiment: Antibacterial activity against methicillin-susceptible Bla-producing Staphylococcus aureus type C using 5x10^5 CFU/ml standard inoculum after 24 hrs by broth microdilution method; in short: as §1
Staphylococcus aureus [8] = experiment: Antibacterial activity against methicillin-susceptible Bla-producing Staphylococcus aureus type B using 5x10^7 CFU/ml high inoculum after 24 hrs by broth microdilution method; in short: as §1
Staphylococcus aureus [9] = experiment: Antibacterial activity against methicillin-susceptible Bla-producing Staphylococcus aureus type C using 5x10^7 CFU/ml high inoculum after 24 hrs by broth microdilution method; in short: as §1
Staphylococcus aureus [10] = experiment: Antibacterial activity against methicillin-susceptible Bla-producing Staphylococcus aureus type A using 5x10^7 CFU/ml high inoculum after 24 hrs by broth microdilution method; in short: as §1

Structure (SMILES) | MIC (Staphylococcus aureus [1]) [µg/mL] | MIC90 (Staphylococcus aureus [1]) [µg/mL] | MIC (Staphylococcus aureus [2]) [µg/mL] | MIC90 (Staphylococcus aureus [2]) [µg/mL] | MIC (Staphylococcus aureus [3]) [µg/mL] | MIC90 (Staphylococcus aureus [3]) [µg/mL] | MIC (Staphylococcus aureus [4]) [µg/mL] | MIC90 (Staphylococcus aureus [4]) [µg/mL] | MIC (Staphylococcus aureus [5]) [µg/mL] | MIC90 (Staphylococcus aureus [5]) [µg/mL] | MIC (Staphylococcus aureus [6]) [µg/mL] | MIC90 (Staphylococcus aureus [6]) [µg/mL] | MIC (Staphylococcus aureus [7]) [µg/mL] | MIC90 (Staphylococcus aureus [7]) [µg/mL] | MIC (Staphylococcus aureus [8]) [µg/mL] | MIC90 (Staphylococcus aureus [8]) [µg/mL] | MIC (Staphylococcus aureus [9]) [µg/mL] | MIC90 (Staphylococcus aureus [9]) [µg/mL] | MIC (Staphylococcus aureus [10]) [µg/mL] | MIC90 (Staphylococcus aureus [10]) [µg/mL]
CO/N=C(\C(=O)N[C@@H]1C(=O)N2C(C(=O)O)=C(CSc3nc(=O)c(O)nn3C)CS[C@H]12)c1csc(N)n1 [CEFTRIAXONE] | 2.9 (≈ 5.23 µM) | 4 (≈ 7.21 µM) | 3.1 (≈ 5.59 µM) | 4 (≈ 7.21 µM) | 3.4 (≈ 6.13 µM) | 4 (≈ 7.21 µM) | 3.1 (≈ 5.59 µM) | 4 (≈ 7.21 µM) |  |  |  |  |  |  |  |  |  |  |  | 
Nc1nc(/C(=N/O)C(=O)N[C@@H]2C(=O)N3C(C(=O)O)=C(/C=C4\CCN([C@@H]5CCNC5)C4=O)CS[C@H]23)ns1 [CEFTOBIPROLE] | 0.4 (≈ 0.748 µM) | 0.5 (≈ 0.935 µM) | 0.3 (≈ 0.561 µM) | 0.5 (≈ 0.935 µM) | 0.7 (≈ 1.31 µM) | 1 (≈ 1.87 µM) | 0.3 (≈ 0.561 µM) | 0.5 (≈ 0.935 µM) | 0.4 (≈ 0.748 µM) | 0.5 (≈ 0.935 µM) | 0.5 (≈ 0.935 µM) | 0.5 (≈ 0.935 µM) | 0.5 (≈ 0.935 µM) | 0.5 (≈ 0.935 µM) | 0.7 (≈ 1.31 µM) | 2 (≈ 3.74 µM) | 0.7 (≈ 1.31 µM) | 1 (≈ 1.87 µM) | 0.7 (≈ 1.31 µM) | 1 (≈ 1.87 µM)
CC(=O)OCC1=C(C(=O)O)N2C(=O)[C@@H](NC(=O)Cc3cccs3)[C@H]2SC1 [CEPHALOTHIN] | 0.5 (≈ 1.26 µM) | 1 (≈ 2.52 µM) | 0.3 (≈ 0.757 µM) | 0.5 (≈ 1.26 µM) | 1.9 (≈ 4.79 µM) | 8 (≈ 20.2 µM) | 0.3 (≈ 0.757 µM) | 0.5 (≈ 1.26 µM) | 0.4 (≈ 1.01 µM) | 0.5 (≈ 1.26 µM) | 0.5 (≈ 1.26 µM) | 1 (≈ 2.52 µM) | 0.6 (≈ 1.51 µM) | 1 (≈ 2.52 µM) | 1.3 (≈ 3.28 µM) | 4 (≈ 10.1 µM) | 3 (≈ 7.57 µM) | 8 (≈ 20.2 µM) | 2 (≈ 5.04 µM) | 8 (≈ 20.2 µM)
CCOc1ccc2ccccc2c1C(=O)N[C@@H]1C(=O)N2[C@@H]1SC(C)(C)[C@@H]2C(=O)O [NAFCILLIN] | 0.4 (≈ 0.965 µM) | 0.5 (≈ 1.21 µM) | 0.4 (≈ 0.965 µM) | 0.5 (≈ 1.21 µM) | 0.7 (≈ 1.69 µM) | 1 (≈ 2.41 µM) | 0.7 (≈ 1.69 µM) | 1 (≈ 2.41 µM) |  |  |  |  |  |  |  |  |  |  |  | 
CC1=C(C(=O)O)N2C(=O)[C@@H](NC(=O)[C@H](N)c3ccccc3)[C@H]2SC1 [CEPHALEXIN ANHYDROUS] | 3.9 (≈ 11.2 µM) | 4 (≈ 11.5 µM) | 2.5 (≈ 7.2 µM) | 4 (≈ 11.5 µM) | 10.7 (≈ 30.8 µM) | 32 (≈ 92.1 µM) | 3.1 (≈ 8.92 µM) | 4 (≈ 11.5 µM) | 4.6 (≈ 13.2 µM) | 8 (≈ 23 µM) | 3.3 (≈ 9.5 µM) | 4 (≈ 11.5 µM) | 3.8 (≈ 10.9 µM) | 4 (≈ 11.5 µM) | 14.7 (≈ 42.3 µM) | 64 (≈ 184 µM) | 6.6 (≈ 19 µM) | 16 (≈ 46.1 µM) | 10.6 (≈ 30.5 µM) | 32 (≈ 92.1 µM)
CO/N=C(\C(=O)N[C@@H]1C(=O)N2C(C(=O)O)=C(COC(N)=O)CS[C@H]12)c1ccco1 [CEFUROXIME] |  |  |  |  | 1 (≈ 2.36 µM) | 1 (≈ 2.36 µM) | 1 (≈ 2.36 µM) | 1 (≈ 2.36 µM) |  |  |  |  |  |  |  |  |  |  |  | 
